From ChEMBL document CHEMBL4610003 (Bioorg Med Chem, 2020)
≈ marks a conversion by molar mass, not a printed value.

Tests used:
[1] = tested on: Mycobacterium tuberculosis; assay: Antimycobacterial activity against Mycobacterium tuberculosis H37Rv assessed as bacterial growth inhibition incubated for 10 days under anerobic condition followed by incubation under ambient gaseous condition for […] by low oxygen recovery assay; format: functional
Method in brief: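 Read-out is MIC90, the lowest concentration giving 90% growth inhibition of M.tb H37Rv, in µg/mL. Bacteria were held under non-replicating, low-oxygen conditions (LORA).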

[2] = tested on: Mycobacterium tuberculosis; assay: Antimycobacterial activity against Mycobacterium tuberculosis H37Rv assessed as bacterial growth inhibition under replicating, aerobic condition by microplate Alamar blue assay; format: functional
Method in brief: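 Read-out is MIC90, the lowest concentration giving 90% growth inhibition of M.tb H37Rv, in µg/mL. Bacteria were grown under aerobic, replicating conditions (MABA).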

[3] = molecular target: Voltage-gated inwardly rectifying potassium channel KCNH2 (Homo sapiens, UniProt Q12809); assay: Inhibition of human ERG
[4] = Intrinsic clearance in human liver microsomes assessed per mg protein; format: ADME, Microsome; conditions: read-out: CLH
Method in brief: (§1)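 Clearance of compound by human or mouse liver microsomes, expressed as µL/min/mg protein.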

[5] = Oral bioavailability in CD-1 mouse at 10 mg/kg administered via gavage as single dose; format: ADME, organism-based; conditions: in vivo
[6] = Apparent volume of distribution during terminal phase in CD-1 mouse at 2 to 3 mg/kg, iv administered as single bolus dose; format: ADME, organism-based; conditions: in vivo
Method in brief: (§2)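 Male CD-1 mice received a single intravenous bolus at 2–3 mg/kg. Reported values are IV clearance and the apparent volume of distribution during the terminal phase, in L/kg.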

[7] = Clearance in CD-1 mouse at 2 to 3 mg/kg, iv administered as single bolus dose; format: ADME, organism-based; conditions: in vivo; method in brief: as §2
[8] = AUC (0 to infinity) in CD-1 mouse at 10 mg/kg, po via gavage administered as single dose; format: ADME, organism-based; parameters: dose 10 mg/kg, route oral, time infinity; conditions: in vivo
Method in brief: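 Male CD-1 mice given a single 10 mg/kg dose by oral gavage. Exposure is reported as area under the curve from 0 to infinity in µg*h/mL.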

[9] = tested on: Vero; assay: Cytotoxicity against African green monkey Vero cells assessed as reduction in cell viability incubated for 72 hrs by […] assay; format: cell-based; conditions: Chlorocebus sabaeus
[10] = Intrinsic clearance in mouse liver microsomes assessed per mg protein; format: ADME, Microsome; conditions: read-out: CLH; method in brief: as §1

Sequence of Voltage-gated inwardly rectifying potassium channel KCNH2 (Q12809 whole entry): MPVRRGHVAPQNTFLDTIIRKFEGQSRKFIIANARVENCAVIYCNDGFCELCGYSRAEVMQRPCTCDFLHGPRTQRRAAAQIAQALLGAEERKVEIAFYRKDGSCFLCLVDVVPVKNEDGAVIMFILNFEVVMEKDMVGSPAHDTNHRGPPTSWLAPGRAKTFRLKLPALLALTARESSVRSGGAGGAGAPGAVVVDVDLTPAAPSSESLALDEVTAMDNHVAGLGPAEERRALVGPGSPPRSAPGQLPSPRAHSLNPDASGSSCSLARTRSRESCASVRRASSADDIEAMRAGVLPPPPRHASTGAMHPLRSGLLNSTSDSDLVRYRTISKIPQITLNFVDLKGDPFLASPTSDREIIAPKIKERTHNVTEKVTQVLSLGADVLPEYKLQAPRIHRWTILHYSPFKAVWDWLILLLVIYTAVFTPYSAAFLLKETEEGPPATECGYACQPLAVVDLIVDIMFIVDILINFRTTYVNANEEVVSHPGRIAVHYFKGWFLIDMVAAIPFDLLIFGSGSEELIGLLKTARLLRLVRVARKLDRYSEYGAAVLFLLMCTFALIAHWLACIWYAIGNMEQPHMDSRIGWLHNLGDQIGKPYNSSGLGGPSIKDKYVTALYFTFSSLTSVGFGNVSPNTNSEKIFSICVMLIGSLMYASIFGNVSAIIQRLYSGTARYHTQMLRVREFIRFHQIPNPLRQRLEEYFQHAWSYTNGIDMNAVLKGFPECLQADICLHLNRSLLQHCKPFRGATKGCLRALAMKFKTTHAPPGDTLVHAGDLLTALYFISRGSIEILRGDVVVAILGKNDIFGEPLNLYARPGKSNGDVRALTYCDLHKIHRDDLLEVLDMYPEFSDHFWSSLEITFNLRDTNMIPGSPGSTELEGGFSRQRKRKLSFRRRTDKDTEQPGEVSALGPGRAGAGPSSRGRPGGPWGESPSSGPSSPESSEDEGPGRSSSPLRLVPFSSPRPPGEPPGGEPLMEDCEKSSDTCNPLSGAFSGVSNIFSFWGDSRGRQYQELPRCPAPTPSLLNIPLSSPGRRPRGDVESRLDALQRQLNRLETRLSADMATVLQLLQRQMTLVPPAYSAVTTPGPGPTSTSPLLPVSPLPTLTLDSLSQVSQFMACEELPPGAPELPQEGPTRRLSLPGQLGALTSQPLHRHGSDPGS

Row | SMILES | MIC90 [1] | MIC90 [2] | IC50 [3] | microsomal CLint [4] | bioavailability [5] | Vz/F [6] | clearance [7] | AUC(0-inf) [8] | IC50 [9] | microsomal CLint [10]
1 | CCSc1cc([C@](O)(CCN(C)C)[C@@H](c2cc3cc(Br)ccc3nc2OC)c2ccnc(OC)c2OC)cc(N(C)C)n1 (racemic) | 0.57 µg/mL (≈ 0.85 µM) | 0.04 µg/mL (≈ 0.0596 µM) | > 10 µM | – | – | – | – | – | – | –
2 | COc1cc([C@](O)(CCN(C)C)[C@@H](c2cc3cc(Br)ccc3nc2OC)c2ccnc(OC)c2OC)cc(OC2CCC2)n1 (racemic) | 0.01 µg/mL (≈ 0.015 µM) | < 0.004 µg/mL | > 10 µM | 2.5 µL/min/mg | 56% | 33 L/kg | 11 mL/min/kg | 8400 ng·h/mL | > 10 µg/mL | 4.6 µL/min/mg
3 | CCOc1cc([C@](O)(CCN(C)C)[C@@H](c2cc3cc(Br)ccc3nc2OC)c2cccc(OC)c2F)cc(OC)n1 (racemic) | < 0.01 µg/mL | < 0.01 µg/mL | > 30 µM | 4.1 µL/min/mg | 46% | 51 L/kg | 19 mL/min/kg | 4000 ng·h/mL | > 10 µg/mL | 14 µL/min/mg
4 | COc1cc([C@](O)(CCN(C)C)[C@@H](c2cc3cc(Br)ccc3nc2OC)c2ccnc(OC)c2OC)cc(OC(F)F)n1 (racemic) | < 0.004 µg/mL | < 0.004 µg/mL | > 10 µM | 2.1 µL/min/mg | 50% | 27 L/kg | 8.7 mL/min/kg | 9800 ng·h/mL | > 10 µg/mL | 4.9 µL/min/mg
5 | COc1cc([C@](O)(CCN(C)C)[C@@H](c2cc3cc(Br)ccc3nc2OC)c2ccnc(OC)c2OC)cc(OC(C)C)n1 (racemic) | < 0.01 µg/mL | < 0.01 µg/mL | 17 µM | 6.4 µL/min/mg | 22% | 19 L/kg | 6.8 mL/min/kg | 5600 ng·h/mL | > 10 µg/mL | 6.7 µL/min/mg
6 | CCCOc1cc([C@](O)(CCN(C)C)[C@@H](c2cc3cc(Br)ccc3nc2OC)c2ccnc(OC)c2OC)cc(OC)n1 (racemic) | 0.06 µg/mL (≈ 0.0915 µM) | 0.01 µg/mL (≈ 0.0153 µM) | – | 8.2 µL/min/mg | 50% | 44 L/kg | 6.9 mL/min/kg | 10900 ng·h/mL | > 10 µg/mL | 6.5 µL/min/mg
7 | COc1cc([C@](O)(CCN(C)C)[C@@H](c2cc3cc(C#N)ccc3nc2OC)c2cccc(C)c2F)cc(OC(F)F)n1 (racemic) | 0.03 µg/mL (≈ 0.0517 µM) | 0.01 µg/mL (≈ 0.0172 µM) | > 30 µM | 0.6 µL/min/mg | 66% | 38 L/kg | 13 mL/min/kg | 8600 ng·h/mL | > 10 µg/mL | 5.9 µL/min/mg
8 | COc1cc([C@](O)(CCN(C)C)[C@@H](c2cc3cc(Br)ccc3nc2OC)c2cccc(OC)c2F)cc(OC(C)C)n1 (racemic) | 0.03 µg/mL (≈ 0.0467 µM) | < 0.02 µg/mL | > 30 µM | 3.4 µL/min/mg | 43% | 34 L/kg | 8.9 mL/min/kg | 9000 ng·h/mL | > 10 µg/mL | 6 µL/min/mg
9 | CCOc1cc([C@](O)(CCN(C)C)[C@@H](c2cc3cc(Br)ccc3nc2OC)c2ccnc(OC)c2OC)cc(OC(C)C)n1 (racemic) | < 0.02 µg/mL | < 0.02 µg/mL | – | 1.8 µL/min/mg | 58% | 9.1 L/kg | 3.1 mL/min/kg | 32000 ng·h/mL | > 10 µg/mL | 1.6 µL/min/mg
10 | COc1cc([C@](O)(CCN(C)C)[C@@H](c2cc3cc(C#N)ccc3nc2OC)c2cccc(OC)c2F)cc(SC)n1 (racemic) | 0.04 µg/mL (≈ 0.0694 µM) | 0.02 µg/mL (≈ 0.0347 µM) | > 10 µM | 16 µL/min/mg | 28% | 54 L/kg | 42 mL/min/kg | 1100 ng·h/mL | > 10 µg/mL | 36 µL/min/mg
11 | CCOc1cc([C@](O)(CCN(C)C)[C@@H](c2cc3cc(Br)ccc3nc2OC)c2ccnc(OC)c2OC)cc(OC)n1 (racemic) | < 0.02 µg/mL | < 0.02 µg/mL | 3.3 µM | 3.8 µL/min/mg | 70% | 28 L/kg | 9.5 mL/min/kg | 12700 ng·h/mL | > 10 µg/mL | 7.6 µL/min/mg
12 | COc1cc([C@](O)(CCN(C)C)[C@@H](c2cc3cc(C#N)ccc3nc2OC)c2ccnc(OC)c2OC)cc(N(C)C)n1 (racemic) | 0.06 µg/mL (≈ 0.102 µM) | 0.06 µg/mL (≈ 0.102 µM) | 3.4 µM | 8.4 µL/min/mg | 50% | 14 L/kg | 26 mL/min/kg | 3300 ng·h/mL | > 10 µg/mL | 16 µL/min/mg
13 | COc1cccc([C@H](c2cc3cc(Br)ccc3nc2OC)[C@@](O)(CCN(C)C)c2cc(SC)nc(SC)c2)c1F (racemic) | < 0.02 µg/mL | < 0.02 µg/mL | > 10 µM | 3.4 µL/min/mg | 66% | 15 L/kg | 13 mL/min/kg | 8400 ng·h/mL | 9.6 µg/mL (≈ 14.8 µM) | 17 µL/min/mg
14 | CCSc1cc([C@](O)(CCN(C)C)[C@@H](c2cc3cc(C#N)ccc3nc2OC)c2cccc(C)c2F)cc(SCC)n1 (racemic) | 0.06 µg/mL (≈ 0.0992 µM) | < 0.02 µg/mL | > 10 µM | 9.1 µL/min/mg | 22% | 41 L/kg | 9.4 mL/min/kg | 4000 ng·h/mL | > 10 µg/mL | 33 µL/min/mg
15 | COc1cc([C@](O)(CCN(C)C)[C@@H](c2cc3cc(Br)ccc3nc2OC)c2cccc(OC)c2F)cc(SC)n1 (racemic) | < 0.02 µg/mL | < 0.02 µg/mL | > 30 µM | 4.8 µL/min/mg | 31% | 32 L/kg | 13 mL/min/kg | 4600 ng·h/mL | > 10 µg/mL | 20 µL/min/mg
16 | CCSc1cc([C@](O)(CCN(C)C)[C@H](c2ccccc2)c2cc3cc(Br)ccc3nc2OC)cc(SCC)n1 (racemic) | 0.05 µg/mL (≈ 0.0798 µM) | 0.02 µg/mL (≈ 0.0319 µM) | > 30 µM | 2.3 µL/min/mg | 24% | 30 L/kg | 11 mL/min/kg | 4000 ng·h/mL | > 10 µg/mL | 17 µL/min/mg
17 | CCS(=O)(=O)c1cc([C@](O)(CCN(C)C)[C@@H](c2cc3cc(C#N)ccc3nc2OC)c2ccnc(OC)c2OC)cc(S(=O)(=O)CC)n1 (racemic) | 5 µg/mL (≈ 7.17 µM) | 4.4 µg/mL (≈ 6.31 µM) | – | – | – | – | – | – | – | –
18 | COc1cc([C@](O)(CCN(C)C)[C@@H](c2cc3cc(Br)ccc3nc2OC)c2cccc(OC)c2F)cc(S(C)(=O)=O)n1 (racemic) | 0.73 µg/mL (≈ 1.1 µM) | 0.46 µg/mL (≈ 0.694 µM) | 1.8 µM | – | – | – | – | – | – | –
19 | COc1cc([C@](O)(CCN(C)C)[C@@H](c2cc3cc(C#N)ccc3nc2OC)c2cccc(OC)c2F)cc(OC(F)F)n1 (racemic) | < 0.02 µg/mL | < 0.02 µg/mL | – | – | – | – | – | – | – | –
20 | COc1cc([C@](O)(CCN(C)C)[C@H](c2cccc(C)c2)c2cc3cc(Br)ccc3nc2OC)cc(OC(C)C)n1 (racemic) | 0.01 µg/mL (≈ 0.0164 µM) | 0.01 µg/mL (≈ 0.0164 µM) | > 10 µM | – | – | – | – | – | – | –
21 | CCSc1cc([C@](O)(CCN(C)C)[C@@H](c2cc3cc(Br)ccc3nc2OC)c2cccc3c2OCO3)cc(SCC)n1 (racemic) | 0.06 µg/mL (≈ 0.0895 µM) | 0.01 µg/mL (≈ 0.0149 µM) | > 10 µM | 9.5 µL/min/mg | 11% | 9.4 L/kg | 3.4 mL/min/kg | 5500 ng·h/mL | > 10 µg/mL | 12 µL/min/mg
22 | CCSc1cc([C@](O)(CCN(C)C)[C@@H](c2cc3cc(C#N)ccc3nc2OC)c2cccc(OC)c2F)cc(SCC)n1 (racemic) | 0.2 µg/mL (≈ 0.322 µM) | 0.1 µg/mL (≈ 0.161 µM) | > 10 µM | 17 µL/min/mg | 24% | 93 L/kg | 29 mL/min/kg | 1400 ng·h/mL | > 10 µg/mL | 27 µL/min/mg
23 | COc1cc([C@](O)(CCN(C)C)[C@@H](c2cc3cc(Br)ccc3nc2OC)c2ccnc(OC)c2OC)cc(N(C)C)n1 (racemic) | 0.02 µg/mL (≈ 0.0312 µM) | 0.45 µg/mL (≈ 0.702 µM) | – | – | – | – | – | – | – | –
24 | CCCOc1cc([C@](O)(CCN(C)C)[C@H](c2cccc(C)c2)c2cc3cc(Br)ccc3nc2OC)cc(OC)n1 (racemic) | 0.02 µg/mL (≈ 0.0329 µM) | 0.01 µg/mL (≈ 0.0164 µM) | > 10 µM | – | – | – | – | – | – | –
25 | CCSc1cc([C@](O)(CCN(C)C)[C@@H](c2cc3cc(C#N)ccc3nc2OC)c2cccc3c2OCO3)cc(SCC)n1 (racemic) | 0.05 µg/mL (≈ 0.0811 µM) | < 0.02 µg/mL | > 10 µM | – | – | – | – | – | – | –
26 | CCSc1cc([C@](O)(CCN(C)C)[C@@H](c2cc3cc(Br)ccc3nc2OC)c2ccnc(OC)c2OC)cc(SCC)n1 (racemic) | 0.21 µg/mL (≈ 0.305 µM) | 0.04 µg/mL (≈ 0.0582 µM) | 9.2 µM | – | – | – | – | – | – | –
27 | CCSc1cc([C@](O)(CCN(C)C)[C@@H](c2cc3cc(C#N)ccc3nc2OC)c2ccnc(OC)c2OC)cc(SCC)n1 (racemic) | 0.03 µg/mL (≈ 0.0473 µM) | 0.06 µg/mL (≈ 0.0947 µM) | 1.5 µM | – | – | – | – | – | – | –
